# Assay outcomes (PubChem BioAssay)
# STAT1 inh: inhibitors of IFN-gamma induced STAT1 signaling. 200,000 compounds, 0.35% hits. NIH 3T3 STAT1-luciferase reporter, luminescence. inhibition, % at 5.5 µM;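 active = inhibition above a set limit, the mean inhibition across all tested compounds plus 3 SD, cut at about 34% in these data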
# NF-kB neuron act: compounds increasing NF-kB expression in human neuronal cells | NF-kB reporter expression; hits give high values | fold change at 12.5 µM | 190,000 compounds, 1.6% hits; in the data active = fold change above about 3.3
# STAT1 act: STAT1 signaling activation; NIH 3T3 STAT1-luciferase reporter, IFN-gamma, luminescence; 100% = IFN-gamma alone, no compound; 200,000 compounds, 2.6% hits; activation (% of control), % at 5.5 µM; AID 932;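 active = activation above the screen-wide mean activation plus 3 SD, cut at about 130% in these data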
# APP 5'UTR act: activates APP 5'UTR luciferase reporter; SH-SY5Y APP 5'UTR luciferase reporter, luminescence; zero percent = DMSO vehicle wells; activation, % at 2 µM; 190,000 compounds, 1% hits;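 active = activation above a set limit, based on mean plus 3 SD of controls, cut at about 140% in these data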
# STAT3 inh: inhibitors of IL-6 induced STAT3 signaling. inhibition, % at 5.5 µM. 190,000 compounds, 0.89% hits. AID 862. U3A cells, IL-6 STAT3-luciferase reporter, luminescence; host cell line lacks STAT1;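 active = inhibition above the mean inhibition across all screened compounds plus 3 SD, cut at about 44% in these data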
# STAT3 act: activators of IL-6 induced STAT3 signaling; U3A cells, IL-6 STAT3-luciferase reporter, luminescence; 100% = signal with IL-6 EC80 alone; activation (% of control), % at 5.6 µM; 190,000 compounds, 0.91% hits; AID 871;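 active = activation above the screen-wide mean of compound activation plus 3 SD, cut at about 130% in these data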
#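 Test system: human U3A cells carrying STAT3-luciferase construct; control set: IL-6-only wells as 100% reference; timing: compound pre-incubation 1 h before IL-6, then 6 h stimulation at 37 °C; also added: IL-6 stimulus at 33 ng/mL final; evaluation: % activation versus median of IL-6-stimulated wells; detection: reporter luminescence signal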
# Numbers stand for hits; . = inactive; / = no result shown. This is a sample that favours compounds with a hit; in the whole collection about 5.1% have one here.
SMILES,STAT1 inh,NF-kB neuron act,STAT1 act,APP 5'UTR act,STAT3 inh,STAT3 act
O=C(CCSCCc1ccccn1)Nc1ccc(Cc2ccncc2)cc1,.,.,.,.,.,.
COc1ccc(-c2cn3c(n2)CCC3)cc1,.,.,129,.,.,.
CSc1ccccc1-c1nnc(-c2ccc(C)cc2)o1,.,5,146,.,.,.
CN1CCc2c(sc3c2C(=O)NC(c2ccco2)N3)C1 (configuration not stated),.,.,.,.,.,.
CC(=O)OCC(=O)Nc1ccc(SC(F)F)cc1,.,.,.,.,.,.
Cc1cc(/C=C2\NC(=S)N(C)C2=O)ccc1N1CCCC1,.,.,137.5,.,.,.
CN(CCc1ccccn1)C(=O)CCC1CCCN(C(=O)c2n[nH]c3c2CCCC3)C1 (configuration not stated),.,.,.,.,.,.
CCCN1Cc2cccc(C(=O)NC(CC(=O)OCC)c3ccc(OCC)c(OC)c3)c2C1=O (configuration not stated),.,.,.,.,.,.
COc1cc(-c2c(C#N)c(N)nc3c2c(C)nn3-c2ccc(C)c(C)c2)cc(OC)c1OC,.,.,.,.,.,135
COc1ccc(-c2cc(C(=O)NCC3CCCO3)c3cc(C)ccc3n2)cc1 (configuration not stated),.,.,133,.,.,.
O=C(CNc1cc(S(=O)(=O)N2CCOCC2)ccc1N1CCCC1)NCc1ccco1,.,.,.,.,.,.
O=c1[nH]c2ccccc2nc1Cc1ccccc1,.,.,.,.,.,.
Cc1nc(SCC(O)CO)c([N+](=O)[O-])[nH]1 (configuration not stated),.,3.5,.,.,.,.
O=C(/C=C/c1ccco1)N(c1ccccn1)c1ccccn1,.,.,.,.,.,.
O=C(O)c1c(-c2ccc(Cl)cc2)cn2ccccc12,.,.,135,.,.,.
